Experimental data: ChEMBL document CHEMBL5244268, “Preventing Candida albicans biofilm formation using aromatic-rich piperazines” (Bioorg Med Chem, 2020)
Converted amounts (≈) assume the structure as drawn. The source made the active and inactive calls. The rule behind the calls is not given here.

Legend:
[1] = system: Candida albicans; test: Antifungal activity against Candida albicans ATCC 28366 assessed as inhibition of fungal growth incubated for 24 hrs by plate count determination; format: functional
Method in brief: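 Biofilm-assay setup (Sabouraud pH 7.0, inoculum OD660 0.2, serial two-fold dilutions, 37 °C). […] Highest value kept when replicates differ. At least two independent experiments in triplicate.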

[2] = system: Candida albicans; test: Antibiofilm activity against Candida albicans ATCC 28366 at 48 ug/ml incubated for 24 to 48 hrs by crystal violet staining based absorbance spectrometry analysis; format: functional, organism-based; details: dose 48.0 µg/ml, time 24-48 hrs
Method in brief: (§1)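 Overnight cultures (37 °C, aerobic, Sabouraud pH 7.0) adjusted to OD660 0.2, mixed 1:1 with two-fold serial dilutions in medium and incubated at 37 °C. Biofilm stained with crystal violet, dye released in 75% ethanol, A550 read. Growth relative to compound-free wells (100%) after blank subtraction. At least two independent experiments in triplicate, t test.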

[3] = system: Candida albicans; test: Antibiofilm activity against Candida albicans ATCC 28366 assessed as disruption of preformed biofilm incubated for 12 hrs by crystal violet staining based absorbance spectrometry analysis; format: functional, organism-based
Method in brief: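 Mature biofilms grown 36 to 48 h in Sabouraud pH 7.0 without compound; medium and free cells removed, rinsed with 50 mM PBS pH 7.0, then two-fold serial dilutions in PBS added for 12 h at 37 °C. Residual biofilm stained with crystal violet, dye released in 75% ethanol, A550 read. PBS-treated biofilms as controls.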

[4] = system: Candida albicans; test: Antibiofilm activity against Candida albicans ATCC 28366 at up to 96 ug/ml incubated for 24 to 48 hrs by crystal violet staining based absorbance spectrometry analysis; format: functional, organism-based; details: dose <= 96.0 µg/ml, time 24-48 hrs; method in brief: as §1
[5] = system: Candida albicans; test: Antibiofilm activity against Candida albicans ATCC 28366 at 1 ug/ml incubated for 24 to 48 hrs by crystal violet staining based absorbance spectrometry analysis; format: functional, organism-based; details: dose 1.0 µg/ml, time 24-48 hrs; method in brief: as §1
[6] = system: Candida albicans; test: Antibiofilm activity against Candida albicans ATCC 28366 assessed as reduction in filamentation by measuring joint hyphae cell elongation at 1 ug/ml incubated for 4 hrs in spider medium by microscopic analysis; format: functional, organism-based; details: dose 1.0 µg/ml
Method in brief: (§2)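 Yeast-form cells grown overnight in YPD at 30 °C. 50 µL inoculated into 5 mL hypha-inducing medium (e.g., Spider: 1% nutrient broth, 1% mannitol, 0.2% K2HPO4, pH 7.2) containing two-fold dilutions, then 4 h at 37 °C. At least 100 cells per replicate counted as hypha (pseudohyphae and intermediates included) or yeast. Compound-free control for maximal conversion. At least two independent experiments in triplicate.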

[7] = Cytotoxicity against human B11 cells assessed as reduction in cell viability at >=24 ug/ml incubated for 24 hrs by MTT assay; format: toxicity, cell-based; details: b11, 24 h, dose > 24 µg/ml
Method in brief: (§3)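 B11 human oral epithelial cells in K-SFM with bovine pituitary extract and EGF, grown to confluence (1 × 10⁵ cells/well, 37 °C, 5% CO2). Treated with two-fold dilutions from 96 to 1.5 µg/mL for 2 or 24 h, then MTT viability read. Triplicate, mean ± SD.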

[8] = system: Candida albicans; test: Antibiofilm activity against Candida albicans ATCC 28366 assessed as inhibition of morphological switching at 1 ug/ml incubated for 4 hrs in YPD medium with fetal bovine serum by microscopic analysis; format: functional, organism-based; details: dose 1.0 µg/ml; method in brief: as §2
[9] = system: Candida albicans; test: Antibiofilm activity against Candida albicans ATCC 28366 assessed as inhibition of N-acetylglucosamine induced morphological switching at 1 to 4 ug/ml incubated for 4 hrs by microscopic analysis; format: functional, organism-based; details: dose 1-4 µg/ml; method in brief: as §2
[10] = system: Candida albicans; test: Antibiofilm activity against Candida albicans LAM-1 assessed as reduction in fungal growth at 1 to 4 ug/ml incubated for 4 hrs in spider medium by plate count determination; format: functional, organism-based; details: dose 1-4 µg/ml
Method in brief: (§4)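 After the 4 h, 37 °C morphogenesis incubation in Spider medium (YPD overnight inoculum, 50 µL into 5 mL), OD660 measured to follow fungal growth; C. albicans viability confirmed by plate count.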

[11] = system: Candida albicans; test: Antibiofilm activity against Candida albicans ATCC 28366 assessed as reduction in fungal growth at 1 to 4 ug/ml incubated for 4 hrs in spider medium by plate count determination; format: functional, organism-based; details: dose 1-4 µg/ml; method in brief: as §4
[12] = system: Candida albicans; test: Antibiofilm activity against FITC labeled Candida albicans ATCC 28366 in human GMSM-K cells assessed as reduction in fungal adherence to cells incubated for 4 hrs by fluorescence microscopic analysis; format: functional, organism-based; details: dose 6-48 µg/ml
Method in brief: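 Confluent GMSM-K monolayers (DMEM, 10% FBS) pre-incubated 30 min with two-fold dilutions in DMEM (37 °C, 5% CO2). FITC-labelled yeast (0.03 mg/mL FITC in 0.5 M NaHCO3 pH 8, 30 min, 37 °C) added at MOI 10³ for 4 h. After PBS washes, fluorescence read (ex 495/em 525 nm) as % of compound-free wells. Two independent experiments in triplicate.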

[13] = system: Candida albicans; test: Antibiofilm activity against Candida albicans ATCC 28366 assessed as inhibition of biofilm formation at 0.5 to 32 ug/ml incubated for 24 to 48 hrs by crystal violet staining based absorbance spectrometry analysis; format: functional, organism-based; details: dose 0.5-32 µg/ml, time 24-48 hrs; method in brief: as §1
[14] = Cytotoxicity against human B11 cells assessed as reduction in cell viability at 96 ug/ml incubated for 2 hrs by MTT assay; format: toxicity, cell-based; details: b11, 2 h, dose 96 µg/ml; method in brief: as §3
[15] = system: Candida albicans; test: Antifungal activity against Candida albicans ATCC 28366 assessed as reduction in fungal growth at up to 64 ug/ml incubated for 24 hrs by plate count determination; format: functional, organism-based; details: dose <= 64.0 µg/ml
[16] = system: Candida albicans; test: Antibiofilm activity against Candida albicans ATCC 28366 assessed as small subpopulation of hyphae formation at 2 ug/ml incubated for 4 hrs in spider medium by microscopic analysis; format: functional, organism-based; details: dose 2.0 µg/ml; method in brief: as §2
[17] = system: Candida albicans; test: Antibiofilm activity against Candida albicans ATCC 28366 assessed as reduction in hyphae formation at 4 ug/ml incubated for 4 hrs in spider medium by microscopic analysis; format: functional, organism-based; details: dose 4.0 µg/ml; method in brief: as §2
[18] = system: Candida albicans; test: Antibiofilm activity against Candida albicans ATCC 28366 assessed as inhibition of nitrogen deprivation induced morphological switching at 1 to 4 ug/ml incubated for 4 hrs in SLAD media by microscopic analysis; format: functional, organism-based; details: dose 1-4 µg/ml; method in brief: as §2
[19] = system: Candida albicans; test: Antibiofilm activity against Candida albicans ATCC 28366 assessed as inhibition of filamentation at 2 ug/ml incubated for 4 hrs in Lee's medium by microscopic analysis; format: functional, organism-based; details: dose 2.0 µg/ml; method in brief: as §2
[20] = system: Candida albicans; test: Antibiofilm activity against Candida albicans ATCC 28366 assessed as inhibition of morphogenesis at 1 to 4 ug/ml incubated for 4 hrs in spider medium by microscopic analysis; format: functional, organism-based; details: dose 1-4 µg/ml; method in brief: as §2
[21] = system: Candida albicans; test: Antibiofilm activity against Candida albicans LAM-1 at 4 ug/ml incubated for 24 to 48 hrs by crystal violet staining based absorbance spectrometry analysis; format: functional, organism-based; details: dose 4.0 µg/ml, time 24-48 hrs; method in brief: as §1
[22] = system: Candida albicans; test: Antibiofilm activity against Candida albicans ATCC 28366 assessed as short hyphae formation at 2 ug/ml incubated for 4 hrs in spider medium by microscopic analysis; format: functional, organism-based; details: dose 2.0 µg/ml; method in brief: as §2
[23] = system: Candida albicans; test: Antifungal activity against Candida albicans ATCC 28366 assessed as reduction in fungal growth incubated for 24 hrs by plate count determination; format: functional, organism-based
[24] = system: Candida albicans; test: Antibiofilm activity against Candida albicans ATCC 28366 incubated for 24 to 48 hrs by crystal violet staining based absorbance spectrometry analysis; format: functional, organism-based; details: time 24-48 hrs; method in brief: as §1
[25] = system: Candida albicans; test: Antibiofilm activity against Candida albicans ATCC 28366 assessed as inhibition of filamentation at 8 ug/ml incubated for 4 hrs in Lee's medium by microscopic analysis; format: functional, organism-based; details: dose 8.0 µg/ml; method in brief: as §2
[26] = system: Candida albicans; test: Antibiofilm activity against Candida albicans LAM-1 assessed as inhibition of morphogenesis at 8 ug/ml incubated for 4 hrs in spider medium by microscopic analysis; format: functional, organism-based; details: dose 8.0 µg/ml; method in brief: as §2
[27] = system: Candida albicans; test: Antibiofilm activity against Candida albicans ATCC 28366 assessed as inhibition of morphological switching at 8 ug/ml incubated for 4 hrs in YPD medium with fetal bovine serum by microscopic analysis; format: functional, organism-based; details: dose 8.0 µg/ml; method in brief: as §2
[28] = system: Candida albicans; test: Antibiofilm activity against Candida albicans LAM-1 assessed as reduction in fungal growth at 8 ug/ml incubated for 4 hrs in spider medium by plate count determination; format: functional, organism-based; details: dose 8.0 µg/ml; method in brief: as §4
[29] = system: Candida albicans; test: Antibiofilm activity against Candida albicans ATCC 28366 assessed as inhibition of nitrogen deprivation induced morphological switching at 8 ug/ml incubated for 4 hrs in SLAD media by microscopic analysis; format: functional, organism-based; details: dose 8.0 µg/ml; method in brief: as §2
[30] = system: Candida albicans; test: Antibiofilm activity against Candida albicans ATCC 28366 assessed as inhibition of morphogenesis at 8 ug/ml incubated for 4 hrs in spider medium by microscopic analysis; format: functional, organism-based; details: dose 8.0 µg/ml; method in brief: as §2
[31] = system: Candida albicans; test: Antibiofilm activity against Candida albicans ATCC 28366 assessed as inhibition of N-acetylglucosamine induced morphological switching at 8 ug/ml incubated for 4 hrs by microscopic analysis; format: functional, organism-based; details: dose 8.0 µg/ml; method in brief: as §2
[32] = system: Candida albicans; test: Antibiofilm activity against Candida albicans ATCC 28366 assessed as reduction in fungal growth at 8 ug/ml incubated for 4 hrs in spider medium by plate count determination; format: functional, organism-based; details: dose 8.0 µg/ml; method in brief: as §4

Question: For `c1ccc(COc2ccc(C[C@H]3CN[C@H](Cc4ccc(OCc5ccccc5)cc4)CN3)cc2)cc1`, which MIC [1] is on record?
Answer: > 128 µg/mL

Question: What about the Activity [2] of the same molecule?
Answer: Active

Question: What about the Activity [3] of the same molecule?
Answer: inactive

Question: Which results are given for `c1ccc(C[C@H]2CN[C@H](Cc3ccccc3)CN2)cc1`?
Answer: Activity [3]: inactive; Activity [4]: inactive

Question: With `c1ccc(COc2ccc(C[C@H]3CN[C@@H](Cc4ccccc4)CN3)cc2)cc1` as the molecule, how does the Activity [5] read?
Answer: Active

Question: And the Activity [6]?
Answer: inactive

Question: And the Activity [7]?
Answer: Toxic

Question: What about the inhibition [8] of the same molecule?
Answer: Active

Question: And the inhibition [9]?
Answer: inactive

Question: What about the Activity [10] of the same molecule?
Answer: inactive

Question: And the Activity [11]?
Answer: inactive

Question: And the Activity [12]?
Answer: Dose-Dependent Effect

Question: What about the inhibition [13] of the same molecule?
Answer: Active

Question: What about the MIC [1] of the same molecule?
Answer: 96 µg/mL (≈ 258 µM)

Question: What about the Activity [14] of the same molecule?
Answer: Toxic

Question: And the Activity [15]?
Answer: inactive

Question: What about the Activity [16] of the same molecule?
Answer: Active

Question: What about the Activity [17] of the same molecule?
Answer: Active

Question: What about the inhibition [18] of the same molecule?
Answer: inactive

Question: What about the inhibition [19] of the same molecule?
Answer: Active

Question: And the Activity [3]?
Answer: inactive

Question: And the inhibition [20]?
Answer: Active

Question: And the Activity [21]?
Answer: Active

Question: And the Activity [22]?
Answer: Active

Question: For `Oc1ccc(C[C@H]2CN[C@@H](Cc3ccc(O)cc3)CN2)cc1`, which Activity [3] is on record?
Answer: inactive

Question: And the Activity [23]?
Answer: inactive

Question: What about the Activity [24] of the same molecule?
Answer: inactive

Question: For `CN1C[C@@H](Cc2ccccc2)N(C)C[C@H]1Cc1ccccc1`, which Activity [4] is on record?
Answer: inactive

Question: Which Activity [3] does the source give for `Oc1ccc(C[C@H]2CN[C@@H](Cc3ccccc3)CN2)cc1` here?
Answer: inactive

Question: And the Activity [23]?
Answer: inactive

Question: What about the Activity [24] of the same molecule?
Answer: inactive

Question: What does the source list for `CN1C[C@H](Cc2ccc(OCc3ccccc3)cc2)N(C)C[C@@H]1Cc1ccccc1`?
Answer: inhibition [25]: inactive; inhibition [26]: inactive; inhibition [27]: inactive; Activity [28]: inactive; inhibition [29]: inactive; Activity [23]: inactive; inhibition [30]: inactive; Activity [24]: inactive; inhibition [31]: inactive; Activity [32]: inactive

Question: What does the source list for `CN1C[C@H](Cc2ccc(OCc3ccccc3)cc2)N(C)C[C@@H]1Cc1ccc(OCc2ccccc2)cc1`?
Answer: Activity [23]: inactive; Activity [24]: inactive

Question: What does the source list for `c1ccc(COc2ccc(C[C@H]3CN[C@H](Cc4ccccc4)CN3)cc2)cc1`?
Answer: inhibition [13]: Active; Activity [15]: inactive; Activity [3]: inactive

Question: Which inhibition [13] does the source give for `c1ccc(COc2ccc(C[C@@H]3CN[C@@H](Cc4ccccc4)CN3)cc2)cc1` here?
Answer: Active

Question: What about the MIC [1] of the same molecule?
Answer: > 128 µg/mL

Question: What about the Activity [15] of the same molecule?
Answer: inactive

Question: What about the Activity [3] of the same molecule?
Answer: inactive
